The results in this text go back to article PMC4165341 (ACS nano, 2011).

The target in experiment [1] is T1, mOR174-9 (mOR-EG), His-tagged, nanotube device (Mus musculus, UniProt Q920P2).
T1 sequence (Q920P2 1-313): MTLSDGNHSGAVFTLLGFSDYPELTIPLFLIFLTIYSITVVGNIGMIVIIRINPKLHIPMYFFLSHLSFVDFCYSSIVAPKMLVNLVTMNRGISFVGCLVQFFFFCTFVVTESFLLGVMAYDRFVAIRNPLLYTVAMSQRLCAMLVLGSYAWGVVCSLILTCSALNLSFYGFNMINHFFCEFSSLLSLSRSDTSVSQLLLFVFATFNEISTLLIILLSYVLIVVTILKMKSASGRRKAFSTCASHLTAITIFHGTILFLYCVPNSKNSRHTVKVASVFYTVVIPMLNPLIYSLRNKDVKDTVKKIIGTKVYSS
Description: carbon nanotube transistor current change. Conditions: digitonin micelle device; eugenol vapor in N2, 50% RH (2 ppm in Figure 2). Format: binding. The method in brief: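 Receptor solubilised from crude plasma membranes in 6.76 mM digitonin, captured on Ni-magnetic beads (1 h, 4 °C), eluted in 4.88 mM digitonin/acetate pH 4.0, readjusted to pH 8.0, used immediately. Back-gated nanotube transistors (on/off >1000) treated with 11.3 mM NTA-NH2 (2 h), then 11.3 mM NiCl2; receptor deposited 30 min, room temperature. Current recorded under computer-controlled humidity, temperature and vapor flow.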

In experiment [2] the target is T2, mOR256-17, His-tagged, nanotube device (Mus musculus, UniProt P23275).
T2 sequence (P23275 1-312): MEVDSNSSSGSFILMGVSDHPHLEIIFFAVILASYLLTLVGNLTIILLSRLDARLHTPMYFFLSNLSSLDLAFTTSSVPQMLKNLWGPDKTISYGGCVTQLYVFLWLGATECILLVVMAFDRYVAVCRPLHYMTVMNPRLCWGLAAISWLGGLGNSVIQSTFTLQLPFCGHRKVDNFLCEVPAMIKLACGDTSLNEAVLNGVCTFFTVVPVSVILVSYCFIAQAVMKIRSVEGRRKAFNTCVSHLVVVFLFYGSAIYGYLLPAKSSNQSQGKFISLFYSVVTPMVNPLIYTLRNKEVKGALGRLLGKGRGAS
Description: carbon nanotube transistor current change. Conditions: odorant vapor in N2, 50% RH, concentration not given. In kind it is binding.

`C=CCc1ccc(O)c(OC)c1` [eugenol]: the “mOR 174-9 / micelle nanotube” value in experiment [1] was “+20.9±4.6%”. Also, in experiment [2], the “mOR 256-17 / nanodisc nanotube” value is “+33.6±8.3%”.
